Assay results pooled from the literature.
Each line is one published result; the experiments were not run side by side.
Target: Serine/threonine-protein kinase Nek2 (NEK2, Homo sapiens, UniProt P51955)
One construct used (P51955 1-445): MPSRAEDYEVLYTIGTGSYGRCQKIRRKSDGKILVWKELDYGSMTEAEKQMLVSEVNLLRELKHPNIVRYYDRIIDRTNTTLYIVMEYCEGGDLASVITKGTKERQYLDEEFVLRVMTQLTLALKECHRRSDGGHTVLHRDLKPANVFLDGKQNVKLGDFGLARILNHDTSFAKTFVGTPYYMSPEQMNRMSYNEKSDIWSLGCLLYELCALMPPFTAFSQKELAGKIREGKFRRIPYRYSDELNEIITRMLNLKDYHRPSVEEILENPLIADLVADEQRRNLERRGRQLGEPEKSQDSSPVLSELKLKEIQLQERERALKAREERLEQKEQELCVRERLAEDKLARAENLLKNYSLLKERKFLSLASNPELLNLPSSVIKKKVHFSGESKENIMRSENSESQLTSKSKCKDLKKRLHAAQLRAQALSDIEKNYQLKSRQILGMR

N[C@H]1CCN(c2nccc(-c3cnn4ncccc34)n2)C1  remaining binding (binding; 1 µM): 100%
O=C(c1ccc(Nc2ncc(Cl)c(-c3ccc(Cl)s3)n2)cc1)N1CCC(N2CCCC2)CC1  remaining binding (binding; competition with immobilised ligand; 1 µM): 65%
CN(CCCC(F)(F)F)c1nccc(-c2cnn3ncccc23)n1  remaining binding (binding; 1 µM): 100%
O=C(c1ccc(Nc2nccc(-c3cc4ccccc4s3)n2)cc1)N1CCC(N2CCCC2)CC1  remaining binding (binding; competition with immobilised ligand; 1 µM): 95%
CN(C)c1nccc(-c2cnn3ncccc23)n1  remaining binding (binding; 1 µM): 100%
COc1cnc(Nc2cccc(S(N)(=O)=O)c2)nc1N1CCN(c2ccccc2)CC1  remaining binding (binding; competition with immobilised ligand; 1 µM): 97%
CC(=O)N1CCC(c2ccc(C(=O)NC(=N)N)cc2C(F)(F)F)CC1  remaining binding (cell-free assay; competition with immobilised ligand; 1 µM): 100%
Nc1ncc2c(n1)-c1c([nH]c3ccc(C#CC4CC4)cc13)CCCC2  remaining binding (binding; competition with immobilised ligand; 1 µM): 87%
C=CC(=O)N1CCC(C(=O)NCC(=O)N2CCN(c3nc(-c4cnc(N)nc4C(F)F)nc(N4CCOCC4)n3)CC2)CC1  remaining binding (binding; competition with immobilised ligand; 1 µM): 95%
COc1cnc(Nc2cccc(S(N)(=O)=O)c2)nc1N1CCN(c2ccccc2)C(=O)C1  remaining binding (binding; competition with immobilised ligand; 1 µM): 98%
COCCOc1nc(-c2ccc(Cl)nc2)nc2c1CN(C(=O)c1ncn3ccccc13)CC2  remaining binding (cell-free assay; competition with immobilised ligand; 0.1 µM): 100%
O=C(NCCCN1CCOCC1)c1ccc(Nc2nccc(-c3cc4ccccc4s3)n2)cc1  remaining binding (binding; competition with immobilised ligand; 1 µM): 94%
C[C@H](c1ccnc(Nc2nc3ccc(-c4cc(N(C)C)ncn4)cc3[nH]2)c1)N1CCN(C(=O)CC(F)(F)F)CC1  remaining binding (cell-free assay; competition with immobilised ligand; 0.1 µM): 100%
c1cncc(-c2cccc(Nc3nccc(NC4CCCCC4)n3)c2)c1  remaining binding (binding; competition with immobilised ligand; 10 µM): 97%
Cn1cc(Cl)c2c(Oc3c(F)cc(Nc4cc(Cl)nc(N)n4)cc3F)ccnc21  remaining binding (cell-free assay; competition with immobilised ligand; 0.1 µM): 100%
C[C@@H]1CCN(c2nccc(-c3cnn4ncccc34)n2)C1  remaining binding (binding; 1 µM): 87%
NS(=O)(=O)c1cc(NC(=O)C2(c3ccccc3Cl)CC2)ccc1Oc1cccc(Cl)c1  remaining binding (cell-free assay; competition with immobilised ligand; 1 µM): 86%
CC1CCCN1c1nccc(-c2cnn3ncccc23)n1 (centres unmarked)  remaining binding (binding; 1 µM): 100%
O=C(N[C@H]1CCCCC/C=C\C2C[C@@]2(C(=O)O)NC(=O)[C@@H]2C[C@@H](Oc3ccncc3)CN2C1=O)OC1CCCC1 (some centres unmarked)  remaining binding (binding; competition with immobilised ligand; 1 µM): 94%
O=C(Nc1c[nH]nc1C(=O)NC1CCNCC1)c1cc(F)cc(F)c1  remaining binding (binding; competition with immobilised ligand; 1 µM): 93%
